Data published in ChEMBL document CHEMBL3576819, “Design, synthesis, biological evaluation and molecular docking studies of phenylpropanoid derivatives as potent anti-hepatitis B virus agents” (Eur J Med Chem, 2015).
Blank lines part the entries; values can stand above or below the compound they belong to.

Experiments:
[1] = Cytotoxicity against human HepG2.2.15 cells assessed as cell death after 9 days by MTT assay; format: cell-based, HepG2 2.2.15
Procedure, shortened: (§1)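 HepG2.2.15 cells (MEM, 10% FBS, 380 µg/ml G418, 37 °C, 5% CO2) seeded at 1×10^5 cells/ml, cultured 24 h, then exposed to various drug concentrations; drug-containing medium renewed every 3 d. OD read at 450 nm after 9 days; percent cell death calculated; CC50 = concentration killing 50% of cells. Means of at least two experiments.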

Hepatitis B virus [2] = experiment: Antiviral activity against Hepatitis B virus infected in human HepG2.2.15 cells assessed as inhibition of HBsAg secretion by ELISA; format: functional, organism-based; details: HepG2 2.2.15
Procedure, shortened: (§2)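 HepG2.2.15 cells (MEM, 10% FBS, 380 µg/ml G418) seeded at 1×10^5 cells/ml, held 24 h at 37 °C, then treated with various drug concentrations; medium with drug renewed every 3 d for up to 9 d. Culture medium sampled on days 3, 6 and 9, stored at -20 °C, and assayed for secreted antigen. Lamivudine as positive control; IC50 = 50% inhibition of secretion; means of at least two experiments.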

Hepatitis B virus [3] = experiment: Antiviral activity against Hepatitis B virus infected in human HepG2.2.15 cells assessed as inhibition of HBeAg secretion by ELISA; format: functional, organism-based; details: HepG2 2.2.15; procedure, shortened: as §2
[4] = Selectivity index, ratio of CC50 for human HepG2.2.15 cells to IC50 for Hepatitis B virus infected in human HepG2.2.15 cells assessed as inhibition of HBsAg secretion; format: functional
Procedure, shortened: (§3)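 Selectivity index computed as CC50/IC50, with CC50 from cell death of HepG2.2.15 cells after 9 days of treatment (OD 450 nm) and IC50 from 50% inhibition of HBeAg or HBsAg secretion in the same cells; medium with drug renewed every 3 d.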

[5] = Selectivity index, ratio of CC50 for human HepG2.2.15 cells to IC50 for Hepatitis B virus infected in human HepG2.2.15 cells assessed as inhibition of HBeAg secretion; format: functional; procedure, shortened: as §3
Hepatitis B virus [6] = experiment: Antiviral activity against Hepatitis B virus infected in human HepG2.2.15 cells assessed as cell survival at 75 uM after 9 days (reference value: 100%); format: functional; details: HepG2 2.2.15, 216 h; procedure, shortened: as §1
Hepatitis B virus [7] = experiment: Antiviral activity against Hepatitis B virus infected in human HepG2.2.15 cells assessed as inhibition of HBsAg secretion at 75 uM after 3 days by ELISA; format: functional; details: HepG2 2.2.15, 72 h; procedure, shortened: as §2
Hepatitis B virus [8] = experiment: Antiviral activity against Hepatitis B virus infected in human HepG2.2.15 cells assessed as inhibition of HBeAg secretion at 150 uM after 9 days by ELISA; format: functional; details: HepG2 2.2.15, 216 h; procedure, shortened: as §2
Hepatitis B virus [9] = experiment: Antiviral activity against Hepatitis B virus infected in human HepG2.2.15 cells assessed as inhibition of HBsAg secretion at 150 uM after 6 days by ELISA; format: functional; details: HepG2 2.2.15, 144 h; procedure, shortened: as §2
Hepatitis B virus [10] = experiment: Antiviral activity against Hepatitis B virus infected in human HepG2.2.15 cells assessed as inhibition of HBeAg secretion at 75 uM after 9 days by ELISA; format: functional; details: HepG2 2.2.15, 216 h; procedure, shortened: as §2
Hepatitis B virus [11] = experiment: Antiviral activity against Hepatitis B virus infected in human HepG2.2.15 cells assessed as inhibition of HBsAg secretion at 75 uM after 6 days by ELISA; format: functional; details: HepG2 2.2.15, 144 h; procedure, shortened: as §2
Hepatitis B virus [12] = experiment: Antiviral activity against Hepatitis B virus infected in human HepG2.2.15 cells assessed as cell survival at 37.5 uM after 9 days (reference value: 100%); format: functional; details: HepG2 2.2.15, 216 h; procedure, shortened: as §1
Hepatitis B virus [13] = experiment: Antiviral activity against Hepatitis B virus infected in human HepG2.2.15 cells assessed as inhibition of HBeAg secretion at 300 uM after 3 days by ELISA; format: functional; details: HepG2 2.2.15, 72 h; procedure, shortened: as §2
Hepatitis B virus [14] = experiment: Antiviral activity against Hepatitis B virus infected in human HepG2.2.15 cells assessed as inhibition of HBsAg secretion at 75 uM after 9 days by ELISA; format: functional; details: HepG2 2.2.15, 216 h; procedure, shortened: as §2
Hepatitis B virus [15] = experiment: Antiviral activity against Hepatitis B virus infected in human HepG2.2.15 cells assessed as inhibition of HBeAg secretion at 150 uM after 3 days by ELISA; format: functional; details: HepG2 2.2.15, 72 h; procedure, shortened: as §2
Hepatitis B virus [16] = experiment: Antiviral activity against Hepatitis B virus infected in human HepG2.2.15 cells assessed as inhibition of HBeAg secretion at 150 uM after 6 days by ELISA; format: functional; details: HepG2 2.2.15, 144 h; procedure, shortened: as §2
Hepatitis B virus [17] = experiment: Antiviral activity against Hepatitis B virus infected in human HepG2.2.15 cells assessed as inhibition of HBsAg secretion at 150 uM after 3 days by ELISA; format: functional; details: HepG2 2.2.15, 72 h; procedure, shortened: as §2
Hepatitis B virus [18] = experiment: Antiviral activity against Hepatitis B virus infected in human HepG2.2.15 cells assessed as inhibition of HBeAg secretion at 75 uM after 6 days by ELISA; format: functional; details: HepG2 2.2.15, 144 h; procedure, shortened: as §2
Hepatitis B virus [19] = experiment: Antiviral activity against Hepatitis B virus infected in human HepG2.2.15 cells assessed as cell survival at 300 uM after 9 days (reference value: 100%); format: functional; details: HepG2 2.2.15, 216 h; procedure, shortened: as §1
Hepatitis B virus [20] = experiment: Antiviral activity against Hepatitis B virus infected in human HepG2.2.15 cells assessed as inhibition of HBeAg secretion at 37.5 uM after 6 days by ELISA; format: functional; details: HepG2 2.2.15, 144 h; procedure, shortened: as §2
Hepatitis B virus [21] = experiment: Antiviral activity against Hepatitis B virus infected in human HepG2.2.15 cells assessed as inhibition of HBeAg secretion at 37.5 uM after 3 days by ELISA; format: functional; details: HepG2 2.2.15, 72 h; procedure, shortened: as §2
Hepatitis B virus [22] = experiment: Antiviral activity against Hepatitis B virus infected in human HepG2.2.15 cells assessed as inhibition of HBeAg secretion at 37.5 uM after 9 days by ELISA; format: functional; details: HepG2 2.2.15, 216 h; procedure, shortened: as §2
Hepatitis B virus [23] = experiment: Antiviral activity against Hepatitis B virus infected in human HepG2.2.15 cells assessed as inhibition of HBsAg secretion at 300 uM after 3 days by ELISA; format: functional; details: HepG2 2.2.15, 72 h; procedure, shortened: as §2
Hepatitis B virus [24] = experiment: Antiviral activity against Hepatitis B virus infected in human HepG2.2.15 cells assessed as inhibition of HBeAg secretion at 300 uM after 6 days by ELISA; format: functional; details: HepG2 2.2.15, 144 h; procedure, shortened: as §2
Hepatitis B virus [25] = experiment: Antiviral activity against Hepatitis B virus infected in human HepG2.2.15 cells assessed as inhibition of HBsAg secretion at 37.5 uM after 9 days by ELISA; format: functional; details: HepG2 2.2.15, 216 h; procedure, shortened: as §2
Hepatitis B virus [26] = experiment: Antiviral activity against Hepatitis B virus infected in human HepG2.2.15 cells assessed as inhibition of HBsAg secretion at 150 uM after 9 days by ELISA; format: functional; details: HepG2 2.2.15, 216 h; procedure, shortened: as §2
Hepatitis B virus [27] = experiment: Antiviral activity against Hepatitis B virus infected in human HepG2.2.15 cells assessed as inhibition of HBeAg secretion at 300 uM after 9 days by ELISA; format: functional; details: HepG2 2.2.15, 216 h; procedure, shortened: as §2
Hepatitis B virus [28] = experiment: Antiviral activity against Hepatitis B virus infected in human HepG2.2.15 cells assessed as inhibition of HBsAg secretion at 300 uM after 6 days by ELISA; format: functional; details: HepG2 2.2.15, 144 h; procedure, shortened: as §2
Hepatitis B virus [29] = experiment: Antiviral activity against Hepatitis B virus infected in human HepG2.2.15 cells assessed as inhibition of HBeAg secretion at 75 uM after 3 days by ELISA; format: functional; details: HepG2 2.2.15, 72 h; procedure, shortened: as §2
Hepatitis B virus [30] = experiment: Antiviral activity against Hepatitis B virus infected in human HepG2.2.15 cells assessed as inhibition of HBsAg secretion at 37.5 uM after 6 days by ELISA; format: functional; details: HepG2 2.2.15, 144 h; procedure, shortened: as §2
Hepatitis B virus [31] = experiment: Antiviral activity against Hepatitis B virus infected in human HepG2.2.15 cells assessed as inhibition of HBsAg secretion at 300 uM after 9 days by ELISA; format: functional; details: HepG2 2.2.15, 216 h; procedure, shortened: as §2
Hepatitis B virus [32] = experiment: Antiviral activity against Hepatitis B virus infected in human HepG2.2.15 cells assessed as cell survival at 150 uM after 9 days (reference value: 100%); format: functional; details: HepG2 2.2.15, 216 h; procedure, shortened: as §1

Compound: O=C(O)/C=C/c1ccc2c(c1)OCO2
- CC50 at 216 h [1]: 503 µM
- IC50 (Hepatitis B virus [2]): 433 µM
- IC50 (Hepatitis B virus [3]): 526 µM
- Ratio CC50/IC50 [4]: 1.16
- Ratio CC50/IC50 [5]: 0.96

- IC50 (Hepatitis B virus [2]): 143 µM
- IC50 (Hepatitis B virus [3]): 150 µM
Compound: COc1cc(/C=C/C(=O)O/N=C/c2ccccn2)cc(OC)c1OC
- viability at 75 µM (Hepatitis B virus [6]): 107%
- inhibition at 75 µM (Hepatitis B virus [7]): 2.96%
- inhibition at 150 µM (Hepatitis B virus [8]): 47.9%
- CC50 at 216 h [1]: 787 µM
- inhibition at 150 µM (Hepatitis B virus [9]): 29.6%
- inhibition at 75 µM (Hepatitis B virus [10]): 41.2%
- inhibition at 75 µM (Hepatitis B virus [11]): 17.2%
- viability at 37.5 µM (Hepatitis B virus [12]): 108%
- inhibition at 300 µM (Hepatitis B virus [13]): 34.2%
- inhibition at 75 µM (Hepatitis B virus [14]): 39.2%
- inhibition at 150 µM (Hepatitis B virus [15]): 28.2%
- inhibition at 150 µM (Hepatitis B virus [16]): 35.1%
- inhibition at 150 µM (Hepatitis B virus [17]): 8.39%
- inhibition at 75 µM (Hepatitis B virus [18]): 29.2%
- viability at 300 µM (Hepatitis B virus [19]): 89%
- inhibition at 37.5 µM (Hepatitis B virus [20]): 21.4%
- inhibition at 37.5 µM (Hepatitis B virus [21]): 13.4%
- inhibition at 37.5 µM (Hepatitis B virus [22]): 30.2%
- inhibition at 300 µM (Hepatitis B virus [23]): 15.1%
- inhibition at 300 µM (Hepatitis B virus [24]): 53.6%
- inhibition at 37.5 µM (Hepatitis B virus [25]): 24.1%
- inhibition at 150 µM (Hepatitis B virus [26]): 47.3%
- Ratio CC50/IC50 [4]: 5.52
- inhibition at 300 µM (Hepatitis B virus [27]): 61.1%
- Ratio CC50/IC50 [5]: 5.25
- inhibition at 300 µM (Hepatitis B virus [28]): 40.5%
- inhibition at 75 µM (Hepatitis B virus [29]): 20.3%
- inhibition at 37.5 µM (Hepatitis B virus [30]): 12.7%
- inhibition at 300 µM (Hepatitis B virus [31]): 66.7%
- viability at 150 µM (Hepatitis B virus [32]): 98.1%

Compound: COc1cc(C=O)cc(OC)c1OC
- CC50 at 216 h [1]: > 1500 µM
